Here are results for 96 compounds from ChEMBL document CHEMBL4513216, “Probing the Open Global Health Chemical Diversity Library for Multistage-Active Starting Points for Next-Generation Antimalarials” (ACS Infect Dis, 2020).

The nature of this data set: Toxicity liver stage against HepG2, at 10uM. Also noted: test concentration 10 uM, cell line HepG2-A16-CD81EGFP. It counts as cell-based. The conditions noted are these: human, HepG2-A16-CD81EGFP cells; read-out: INHIBITION
In short, it runs like this:
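Uninfected HepG2-A16-CD81EGFP cells, 3 × 10^3 per well, 1536-well, plated on prespotted compound at 10 μM final, parasite-free screening media added to match infected plates; puromycin 10 μM positive, DMSO 0.5% negative; run in parallel with 48 h PbLuc assay at 37 °C, 5% CO2; viability by CellTiter-Glo luminescence, normalized to controls.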
On to `CCNC(=O)Cn1ncc(N(C)CCc2ccccc2)cc1=O`, for which the cytotoxicity at 10 µM was 5.69%. The result for `COc1ccc(N2CCN(CC[C@H](O)c3ccccc3)CC2=O)cc1` reads 2.41%; that for `CN(C)c1ccc(NC(=O)c2cccc(N(C)C)c2)nc1`, 23.3%; that for `Cn1cc(CN2CCn3cc(Cn4cccn4)nc3C2)cn1`, 4.49%. As for `Cc1ccc2nc(N3CCN(CC(=O)NC(C)C)CC3)cc(C)c2c1`, the figure is -14.7%; as for `O=C(NCCn1nc(-n2cncn2)ccc1=O)c1ccsc1`, 1.99%; as for `O=C(c1ccon1)N1CCCC(n2cncn2)C1` (stereo unspecified), -8.51%. As for `Cc1noc(C2CCCN(C(=O)c3cc(Cl)ccc3F)C2)n1` (stereo unspecified), the figure is 2.66%; as for `Cc1cnc(N2CC[C@@H]3CN(CCC(C)C)S(=O)(=O)[C@@H]3CC2)nc1`, -3.1%. With `Cc1c(C(=O)NC2(C#N)CCSC2)cnn1-c1ccccc1Cl` (stereo unspecified), the cytotoxicity at 10 µM is -2.06%. As for `CC(C)Cc1ncc2c(n1)CN(c1nccc(NC(C)C)n1)C2`, the figure is -10.7%. The result for `COc1cc(N2CC[C@H]3OCC[C@@]3(COc3nccc(C)n3)C2)ncn1` reads 11.8%.

On to `NC(=O)CCn1ccc(NC(=O)c2ccc(OCC3CC3)cc2)n1`, for which the cytotoxicity at 10 µM came out at 5.48%. As for `O=C(O)c1cc2c(nc1-c1ccncc1)CCN(Cc1ccoc1)CC2`, the figure is -70.9%; as for `Cc1ccsc1-c1nnc(SCC(=O)O)n1C(C)c1ccccc1` (stereo unspecified), -4.65%. The result for `COCCN1CCC2(CC1)CN(Cc1cccc(C)n1)C(=O)CO2` reads -4.52%; that for `CC(C)CN1CC(C(=O)NCCOc2ccc3c(c2)OCO3)CC1=O` (stereo unspecified), -1.39%; that for `Oc1coc2cc(OC[C@@H]3CCCN4CCCC[C@H]34)ccc12`, 1.96%. In the case of `COc1ccc(CCNC(=O)C2CCOC2)c(Cl)c1` (stereo unspecified), the cytotoxicity at 10 µM was -2.27%. The result for `Cc1ccoc1C(=O)N1CCO[C@H]2[C@H](OCc3ccncc3)CC[C@@H]21` reads 9.06%; that for `O=C(Nc1cnn(COc2ccc(F)cc2Cl)c1)C1CC1`, -10.6%; that for `CCCS(=O)(=O)N1CCC2(CCCC(=O)N2C)CC1`, 3.29%. The result for `CN1CCCC(Cc2cncc(C(=O)NCC3CC3)c2)C1` (stereo unspecified) reads -3.99%; that for `Cn1ccc(CN2CCC3(CCCN3CC3CC3)CC2)n1`, -92.4%; that for `CN(Cc1ccsc1)C(=O)C1CCC(=O)N(Cc2ccccn2)C1` (stereo unspecified), 0.0228%. For the compound `CC(C)c1nc(CN(C)C(=O)Cn2nc3ccccc3n2)no1`, the cytotoxicity at 10 µM worked out at 10.2%. The result for `O=C1NCCN1C1CCN(Cc2ccccn2)CC1` reads 4.08%; that for `Cn1ncc2c(=O)[nH]c(N3CCCC3c3cccc(Cl)c3)nc21` (stereo unspecified), 19.6%. The result for `O=C(CCn1cc(Cl)cn1)N1C[C@H]2CC[C@@H](C1)N(Cc1ccccn1)C2` reads 7.15%. As for `O=c1c2ccccc2ncn1Cc1cc(C2CC2)[nH]n1`, the figure is 3.8%; as for `CC(CNC(=O)c1cccnc1Oc1cccnc1)N(C)C` (stereo unspecified), -14%. For the compound `CCC1=N[C@@]2(CC[C@@H]3CN(Cc4ccc(C)cc4)C[C@@H]32)C(=O)N1C`, the cytotoxicity at 10 µM was -95%. As to `CCN1CCN(C(=O)C(C)SC)CC1` (stereo unspecified), the cytotoxicity at 10 µM is 11.4%. As for `CCOC(=O)Cn1ccc(NC(=O)Cc2ccccc2F)n1`, the cytotoxicity at 10 µM is 3.33%.

Turning to `Cc1cc(CN(C)Cc2cnc3c(c2)c(C)nn3C)no1`, the cytotoxicity at 10 µM amounted to 0.995%. As for `CC(C)CNC(=O)c1cc(C2CC2)nc2c1c(C1CCCN1)nn2C` (stereo unspecified), the figure is 15.9%.

In the case of `CCn1nccc1CN(C)C(=O)Cn1cc2c(n1)c(C)nn2CC`, the cytotoxicity at 10 µM worked out at 15.4%.

In the case of `CC(=O)NCc1ccc(S(=O)(=O)NC(=O)c2ccc3c(c2)CCO3)s1`, the cytotoxicity at 10 µM is 16.1%. As for `O=C1NC(c2ccccc2)=N[C@@]12CC[C@@H]1CN(Cc3cccnc3)C[C@@H]12`, the figure is 6.8%. Turning to `COCCN1CC2(CCCN(C(=O)NCc3ccccc3)C2)CCC1=O` (stereo unspecified), the cytotoxicity at 10 µM is -9.31%. The result for `COCC(=O)N1CCc2nc(C(=O)N(C)C)sc2CC1` reads 15.5%; that for `CC(C)C(=O)N1CCC2(CC1)[C@@H]1CN(C(=O)N(C)C)C[C@@H]1C(=O)N2C`, 1.76%; that for `Cc1nc(-c2cccc(C(=O)O)c2)c[nH]1`, -3.24%. As for `Cc1cnn(CC2CN(CCCS(=O)(=O)N(C)C)CCO2)c1` (stereo unspecified), the figure is -2.71%; as for `COC(=O)c1sc(NCc2ccc(N3CCC(O)CC3)c(F)c2)nc1Cl`, 44.5%. The result for `COCCc1nnc(NC(=O)CSCc2ccccc2)o1` reads -3.75%; that for `O=C(c1ccnnc1)N1C[C@@H]2COC[C@]2(COCC2CC2)C1`, -73.2%; that for `COCCNc1ccccc1CNC(=O)NCc1ccc(C)s1`, 4.38%. Take `CCc1nc2n(n1)CC(Nc1nc(C)cc(N(C)C)n1)CC2` (stereo unspecified): the cytotoxicity at 10 µM is 5.02%. In the case of `COc1c(CNC2(c3noc(C)n3)CCC2)c(C)nn1C`, the cytotoxicity at 10 µM stood at 4.2%. The result for `O=C(c1cn(-c2cc(N3CCSCC3)ncn2)cn1)N1CCSCC1` reads -17.3%; that for `O=C(c1ccco1)N1CC[C@@H]2O[C@@H](COCCN3CCCC3)CC[C@@H]21`, -76.8%. As for `O=C(CC1CC1)N1CCC2(CC1)CN(c1cccnc1)C(=O)CO2`, the figure is -90.8%; as for `COCCn1ccc2c(cnc3nc(SC)nn32)c1=O`, -17.4%; as for `CC(=O)N1CCCC(c2nc(N(C)C)ncc2-c2ccccc2)C1` (stereo unspecified), 14.7%.

Consider `NC(=O)c1cc(CC2CCCN(c3cnccn3)C2)ncn1` (stereo unspecified), for which the cytotoxicity at 10 µM is -1.15%. The result for `O=C(O)C1CN(c2cncc(Cc3ccccc3)n2)C1` reads 0.885%. With `CNc1cc(N2CCCC2CNCc2cccc(C(N)=O)c2)ncn1` (stereo unspecified), the cytotoxicity at 10 µM is -7.72%. The result for `Nc1nnc(C2CC(=O)N(c3ccccc3)C2)s1` (stereo unspecified) reads 4.23%.

For `CCc1cc(C(=O)N2Cc3ccccc3OC3(CCOCC3)C2)on1`, the cytotoxicity at 10 µM was -9.54%. The result for `CC(C)(CNc1cn[nH]c(=O)c1Cl)c1ccc2c(c1)OCO2` reads 6.67%; that for `O=C1NCCN1C(CNS(=O)(=O)C1CC1)Cc1cccc(F)c1` (stereo unspecified), -3.09%.

For the compound `Cc1occc1C(=O)N1Cc2nccn2CC(CN(C)C)C1` (stereo unspecified), the cytotoxicity at 10 µM was -97.7%. The result for `CC(C)c1nnc(CN2CCCC2Cn2cncn2)o1` (stereo unspecified) reads -11.1%; that for `CCn1cnnc1CNC(=O)N(C)Cc1ccc2c(c1)OCO2`, -5.83%.

As for `Cc1nnc(CN(C)CC2CCCCC2)o1`, the cytotoxicity at 10 µM amounted to 15.6%. As for `O=C1Nc2ccccc2CNC12CCN(CC1CCNC1)CC2` (stereo unspecified), the figure is 6.61%; as for `CC(C)CCN1CC2(CCCN(C(=O)c3cscn3)C2)CCC1=O` (stereo unspecified), -13.9%; as for `CSCCC(C)(O)CNS(=O)(=O)Cc1ccc(F)cc1` (stereo unspecified), -5.95%. With `Cc1ccccc1OCCC(=O)OC(C)C(=O)Nc1sccc1C(N)=O` (stereo unspecified), the cytotoxicity at 10 µM stood at 19.4%. The result for `COc1cc2c(cc1CN1CCc3sccc3C1C)OCO2` (stereo unspecified) reads 7.01%; that for `CN(C)CCNC(=O)c1cc2n(n1)CCN(C(=O)c1ccc[nH]1)C2`, 2.58%; that for `Cc1csc(CN2CC[C@H]3C[C@@H](c4noc(C)n4)O[C@@H]3C2)n1`, -1.2%. The result for `O=C(NC[C@H]1COCc2nc3cc(F)ccc3n21)c1cccnc1` reads -1.23%; that for `Cn1ncc2c(=O)[nH]c(CN3CCCC3Cc3ccccc3)nc21` (stereo unspecified), -6.56%. Turning to `Cc1ccccc1CN(CCN(C)C)C(=O)c1ccc2nccn2c1`, the cytotoxicity at 10 µM is -2.36%. As for `Cc1cc(C)n(CC2CCCN2C(=O)c2c(C)noc2C)n1` (stereo unspecified), the figure is -13.8%; as for `OC(COc1ccc(F)cc1)CN1CCC(c2ccn[nH]2)CC1` (stereo unspecified), 0.923%; as for `Cc1nn(C)cc1NC(=O)CN1CCN(C2CCCC2)C(=O)C1`, 6.89%. The result for `c1cnc(N2CCCC3(CN(CC4CCOCC4)CCO3)C2)cn1` (stereo unspecified) reads 0.37%; that for `CNC(=O)[C@@H]1C[C@H]2CN(C(=O)c3ccco3)C[C@H]2N1C`, -2.85%; that for `C1CCCN(c2nc(C3CC3)no2)CC1`, -5.59%. As for `Cc1nc2n(n1)CC(NCCCc1nc(-c3cccs3)no1)CC2` (stereo unspecified), the figure is -4.38%; as for `CCS(=O)(=O)NC1CCc2c(ccc(=O)n2CC2CC2)C1` (stereo unspecified), -67.2%. `CC(C)N(C)S(=O)(=O)c1ccc2c(c1)CCN(C(=O)c1cscn1)C2`: the cytotoxicity at 10 µM came out at 8.48%. The result for `CCN(C)Cc1n[nH]c(=O)n1-c1cc(F)ccc1C` reads 11.4%; that for `N#CCCN(C(=O)COC1CCCC1)C1CC1`, -4.14%.

In the case of `Cc1ccc(C(=O)N2CCn3c(COCC4CC4)cnc3C2C)nc1` (stereo unspecified), the cytotoxicity at 10 µM came out at 3.58%. The result for `O[C@@H]1C[C@H]2CN(Cc3ccccc3Cl)[C@H](Cc3ccccc3)CN2C1` reads -2.51%; that for `CCN(C(=O)Cc1ccc(NCc2nccn2C)cc1)c1ccccc1`, -2.09%; that for `N[C@@H]1CCC[C@@H](Oc2ccc(F)cc2Oc2ccccc2)[C@@H]1O`, -7.39%. With `Cc1nccn1CCCNc1nccnc1C#N`, the cytotoxicity at 10 µM is -7.21%. `Cc1cnn(CC2CCCCN2CC(=O)Nc2nc(C)cs2)c1` (stereo unspecified): the cytotoxicity at 10 µM is 0.109%. As for `Cn1cnc2c1C(COCc1cccnc1)N(Cc1nccs1)CC2` (stereo unspecified), the figure is 10.5%; as for `Cc1ccc(S(=O)(=O)N(C)Cc2nccs2)cc1N(C)C`, -9.78%; as for `CC(C)NC(=O)CCNC(=O)Nc1cnn(-c2ccccc2Cl)c1`, 1.75%.
